{"source": "ChEMBL document CHEMBL1139546", "about": "“Radiosynthesis and evaluation of [11C]-(+)-4-propyl-3,4,4a,5,6,10b-hexahydro-2H-naphtho[1,2-b][1,4]oxazin-9-ol as a potential radiotracer for in vivo imaging of the dopamine D2 high-affinity state with positron emission tomography” (2005)", "key": {"Rattus norvegicus [1]": {"system": "Rattus norvegicus", "assay": "Effect on compound specific binding to rat brain upon pre-treatment with 2 mg/kg reserpine", "format": "functional", "summary_of_the_method": "(§1)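 Male Sprague-Dawley rats, four groups of five: reserpine (2 mg/kg sc) 24 h before tracer then AMPT (250 mg/kg ip) 1 h before; reserpine then saline; saline then AMPT; saline twice as controls. Tracer given iv via tail vein. Killed 60 min post-injection. Striatal and cerebellar %ID/g counted. Specific binding ratio = (striatum − cerebellum)/cerebellum.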"}, "Rattus norvegicus [2]": {"system": "Rattus norvegicus", "assay": "Effect on compound specific binding to rat brain upon pre-treatment with 2 mg/kg reserpine and 250 mg/kg AMPT", "format": "functional", "summary_of_the_method": "as §1"}, "Rattus norvegicus [3]": {"system": "Rattus norvegicus", "assay": "Effect on compound specific binding to dopamine release in rat brain upon pre-treatment with 1 mg/kg amphetamine", "format": "functional", "summary_of_the_method": "(§2)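 Male Sprague-Dawley rats (230-280 g), groups of 4-5, given the challenge agent in saline (1 mL/kg, iv unless otherwise stated) 25-30 min before tail-vein [11C] tracer, 25-30 MBq (1-2 nmol) in buffered saline. A saline control group was run each time. Killed 60 min post-injection. Striatum and cerebellum counted by gamma counter. Specific binding = (%ID/g striatum − %ID/g cerebellum)/%ID/g cerebellum.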"}, "Rattus norvegicus [4]": {"system": "Rattus norvegicus", "assay": "Effect on compound specific binding to dopamine release in rat brain upon pre-treatment with 2 mg/kg amphetamine", "format": "functional", "summary_of_the_method": "as §2"}, "Rattus norvegicus [5]": {"system": "Rattus norvegicus", "assay": "Effect on compound specific binding to dopamine release in rat brain upon pre-treatment with 4 mg/kg amphetamine", "format": "functional", "summary_of_the_method": "as §2"}, "Rattus norvegicus [6]": {"system": "Rattus norvegicus", "assay": "Effect on compound specific binding to dopamine release in rat brain upon pre-treatment with 0.1 mg/kg amphetamine", "format": "functional", "summary_of_the_method": "as §2"}, "Rattus norvegicus [7]": {"system": "Rattus norvegicus", "assay": "Effect on compound specific binding to dopamine release in rat brain upon pre-treatment with 0.5 mg/kg amphetamine", "format": "functional", "summary_of_the_method": "as §2"}, "Rattus norvegicus [8]": {"system": "Rattus norvegicus", "assay": "Effect on compound specific binding to dopamine release in rat brain upon pre-treatment with 0.25 mg/kg amphetamine", "format": "functional", "summary_of_the_method": "as §2"}, "[9]": {"assay": "Percent change in rat brain dopamine D2/sigma receptor binding after in rat brain after 1 mg/kg haloperidol treatment", "format": "functional", "summary_of_the_method": "as §2"}, "[10]": {"assay": "Percent change in rat brain dopamine D2/sigma receptor binding after in rat brain after 0.2 mg/kg haloperidol treatment", "format": "functional", "summary_of_the_method": "as §2"}, "[11]": {"biological_target": "D(1A) dopamine receptor (Rattus norvegicus) (UniProt P18901)", "sequence (P18901 whole entry)": "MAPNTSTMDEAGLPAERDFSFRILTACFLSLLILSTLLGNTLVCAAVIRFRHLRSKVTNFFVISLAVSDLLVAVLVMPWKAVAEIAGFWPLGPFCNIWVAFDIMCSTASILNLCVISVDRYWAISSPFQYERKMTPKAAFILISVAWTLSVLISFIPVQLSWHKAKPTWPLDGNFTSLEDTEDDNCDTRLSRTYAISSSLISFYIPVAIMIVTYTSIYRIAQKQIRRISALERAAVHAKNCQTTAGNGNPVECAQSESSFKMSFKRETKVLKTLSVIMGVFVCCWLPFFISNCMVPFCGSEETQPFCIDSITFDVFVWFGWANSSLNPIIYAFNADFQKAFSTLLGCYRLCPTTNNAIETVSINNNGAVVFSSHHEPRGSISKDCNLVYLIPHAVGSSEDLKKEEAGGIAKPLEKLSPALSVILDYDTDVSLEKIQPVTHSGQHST", "conditions": "Brain, at 1 mg/kg"}, "[12]": {"biological_target": "Sodium-dependent dopamine transporter (Rattus norvegicus) (UniProt P23977)", "sequence (P23977 whole entry)": "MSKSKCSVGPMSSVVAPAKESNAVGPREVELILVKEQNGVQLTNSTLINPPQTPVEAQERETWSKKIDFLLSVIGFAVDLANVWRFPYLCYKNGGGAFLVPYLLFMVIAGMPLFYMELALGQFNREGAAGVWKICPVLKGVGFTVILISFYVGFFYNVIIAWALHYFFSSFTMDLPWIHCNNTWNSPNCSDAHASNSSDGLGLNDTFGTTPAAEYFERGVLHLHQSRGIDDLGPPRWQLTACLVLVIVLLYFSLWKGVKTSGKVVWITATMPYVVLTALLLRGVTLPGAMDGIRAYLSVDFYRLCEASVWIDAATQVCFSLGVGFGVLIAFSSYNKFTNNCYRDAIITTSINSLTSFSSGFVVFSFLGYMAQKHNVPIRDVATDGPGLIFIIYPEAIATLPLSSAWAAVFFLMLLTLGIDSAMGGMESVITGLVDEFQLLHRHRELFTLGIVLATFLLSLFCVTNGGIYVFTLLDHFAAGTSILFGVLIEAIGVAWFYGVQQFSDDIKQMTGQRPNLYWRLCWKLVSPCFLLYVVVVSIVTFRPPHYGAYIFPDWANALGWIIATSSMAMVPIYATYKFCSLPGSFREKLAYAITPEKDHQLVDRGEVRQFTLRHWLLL", "conditions": "Brain, at 1 mg/kg"}, "[13]": {"biological_target": "Sodium-dependent dopamine transporter (Rattus norvegicus) (UniProt P23977)", "conditions": "Brain, at 2 mg/kg"}, "[14]": {"biological_target": "Sodium-dependent dopamine transporter (Rattus norvegicus) (UniProt P23977)", "conditions": "Brain, at 5 mg/kg"}, "[15]": {"biological_target": "Tyrosine 3-monooxygenase (Rattus norvegicus) (UniProt P04177)", "sequence (P04177 whole entry)": "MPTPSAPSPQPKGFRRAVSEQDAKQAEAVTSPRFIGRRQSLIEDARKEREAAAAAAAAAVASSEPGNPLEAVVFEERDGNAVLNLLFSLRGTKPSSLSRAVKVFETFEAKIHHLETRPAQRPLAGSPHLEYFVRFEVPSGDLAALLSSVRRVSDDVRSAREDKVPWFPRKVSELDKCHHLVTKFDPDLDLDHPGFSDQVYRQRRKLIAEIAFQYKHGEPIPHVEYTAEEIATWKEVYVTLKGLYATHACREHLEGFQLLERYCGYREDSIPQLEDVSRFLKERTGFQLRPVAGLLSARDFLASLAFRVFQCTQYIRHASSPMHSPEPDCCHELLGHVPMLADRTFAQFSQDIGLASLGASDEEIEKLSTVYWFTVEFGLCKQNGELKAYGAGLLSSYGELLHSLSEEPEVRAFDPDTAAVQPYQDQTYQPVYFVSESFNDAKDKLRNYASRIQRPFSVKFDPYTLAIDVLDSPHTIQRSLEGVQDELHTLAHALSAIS", "conditions": "Brain, at 250 mg/kg"}, "[16]": {"biological_target": "Sodium-dependent dopamine transporter (Rattus norvegicus) (UniProt P23977)", "conditions": "Brain, at 10 mg/kg"}, "[17]": {"biological_target": "Sodium-dependent dopamine transporter (Rattus norvegicus) (UniProt P23977)", "conditions": "Brain, at 0.5 mg/kg"}, "[18]": {"biological_target": "Sigma non-opioid intracellular receptor 1 (Rattus norvegicus) (UniProt Q9R0C9)", "sequence (Q9R0C9 whole entry)": "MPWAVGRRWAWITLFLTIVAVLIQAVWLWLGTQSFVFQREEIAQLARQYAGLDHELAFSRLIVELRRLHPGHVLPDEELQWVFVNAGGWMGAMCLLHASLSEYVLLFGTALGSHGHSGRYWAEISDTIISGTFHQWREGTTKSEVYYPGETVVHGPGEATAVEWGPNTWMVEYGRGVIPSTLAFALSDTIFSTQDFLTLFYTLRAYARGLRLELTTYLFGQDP", "conditions": "Brain, at 1 mg/kg"}, "[19]": {"biological_target": "T1, Alpha-2A adrenergic receptor (Rattus norvegicus) (UniProt P22909)", "T1 sequence (whole entry)": "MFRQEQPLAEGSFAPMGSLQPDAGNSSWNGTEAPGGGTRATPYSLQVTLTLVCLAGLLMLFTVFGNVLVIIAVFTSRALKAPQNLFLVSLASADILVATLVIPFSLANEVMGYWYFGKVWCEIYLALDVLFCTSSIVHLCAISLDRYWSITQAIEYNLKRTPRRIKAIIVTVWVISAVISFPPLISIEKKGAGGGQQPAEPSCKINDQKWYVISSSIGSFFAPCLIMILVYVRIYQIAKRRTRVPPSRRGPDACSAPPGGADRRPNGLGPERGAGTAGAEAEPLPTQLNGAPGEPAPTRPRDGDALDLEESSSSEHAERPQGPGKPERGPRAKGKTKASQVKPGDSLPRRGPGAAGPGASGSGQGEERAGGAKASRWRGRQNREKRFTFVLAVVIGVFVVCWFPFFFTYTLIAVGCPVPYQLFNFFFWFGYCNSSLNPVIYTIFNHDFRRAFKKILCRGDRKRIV", "conditions": "Brain, at 2 mg/kg"}, "[20]": {"biological_target": "T2, Dopamine receptor D2 and D3 (Rattus norvegicus) (UniProt P19020+P61169)", "T2 sequence (P19020 whole entry, looked up)": "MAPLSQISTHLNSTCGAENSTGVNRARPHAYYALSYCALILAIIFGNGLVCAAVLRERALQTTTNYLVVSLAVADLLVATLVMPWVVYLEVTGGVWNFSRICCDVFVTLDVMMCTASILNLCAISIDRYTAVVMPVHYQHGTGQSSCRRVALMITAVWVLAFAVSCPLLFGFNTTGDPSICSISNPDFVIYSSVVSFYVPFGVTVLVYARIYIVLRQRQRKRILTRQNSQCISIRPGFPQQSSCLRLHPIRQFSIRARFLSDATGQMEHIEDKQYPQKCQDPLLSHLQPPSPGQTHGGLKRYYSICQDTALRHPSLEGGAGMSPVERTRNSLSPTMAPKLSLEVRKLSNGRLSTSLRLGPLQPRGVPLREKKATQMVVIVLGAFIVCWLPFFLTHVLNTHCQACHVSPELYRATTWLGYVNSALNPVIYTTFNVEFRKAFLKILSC", "T2 sequence (P61169 whole entry, looked up)": "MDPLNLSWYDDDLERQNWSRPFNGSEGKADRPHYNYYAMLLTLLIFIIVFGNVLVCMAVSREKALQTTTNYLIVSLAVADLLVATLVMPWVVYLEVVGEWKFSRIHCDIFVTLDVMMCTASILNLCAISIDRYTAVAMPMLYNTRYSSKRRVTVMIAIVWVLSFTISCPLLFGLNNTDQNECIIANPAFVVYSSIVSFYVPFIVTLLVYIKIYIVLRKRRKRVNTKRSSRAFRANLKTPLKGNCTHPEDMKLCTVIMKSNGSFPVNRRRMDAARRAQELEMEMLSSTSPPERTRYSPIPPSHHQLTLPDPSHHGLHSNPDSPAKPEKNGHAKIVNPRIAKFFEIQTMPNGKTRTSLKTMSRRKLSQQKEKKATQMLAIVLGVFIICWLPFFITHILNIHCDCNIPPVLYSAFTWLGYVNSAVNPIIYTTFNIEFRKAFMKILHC", "conditions": "Brain, at 1 mg/kg"}, "[21]": {"biological_target": "Adrenergic receptor alpha-2 (Rattus norvegicus) (UniProt P22086+P19328+P22909)", "sequence (P19328 whole entry, looked up, one chain of several)": "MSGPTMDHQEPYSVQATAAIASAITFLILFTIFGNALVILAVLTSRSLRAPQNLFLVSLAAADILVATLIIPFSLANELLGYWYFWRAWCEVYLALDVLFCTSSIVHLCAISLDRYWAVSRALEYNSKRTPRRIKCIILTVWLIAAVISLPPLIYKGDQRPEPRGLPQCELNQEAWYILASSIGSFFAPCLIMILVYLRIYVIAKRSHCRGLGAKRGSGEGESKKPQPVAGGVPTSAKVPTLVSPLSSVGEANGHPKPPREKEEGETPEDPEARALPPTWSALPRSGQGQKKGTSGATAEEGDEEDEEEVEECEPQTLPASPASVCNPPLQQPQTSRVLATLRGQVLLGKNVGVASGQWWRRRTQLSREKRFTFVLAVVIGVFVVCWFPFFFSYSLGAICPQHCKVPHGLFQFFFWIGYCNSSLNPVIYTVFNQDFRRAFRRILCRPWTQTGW", "sequence (P22086 whole entry, looked up, one chain of several)": "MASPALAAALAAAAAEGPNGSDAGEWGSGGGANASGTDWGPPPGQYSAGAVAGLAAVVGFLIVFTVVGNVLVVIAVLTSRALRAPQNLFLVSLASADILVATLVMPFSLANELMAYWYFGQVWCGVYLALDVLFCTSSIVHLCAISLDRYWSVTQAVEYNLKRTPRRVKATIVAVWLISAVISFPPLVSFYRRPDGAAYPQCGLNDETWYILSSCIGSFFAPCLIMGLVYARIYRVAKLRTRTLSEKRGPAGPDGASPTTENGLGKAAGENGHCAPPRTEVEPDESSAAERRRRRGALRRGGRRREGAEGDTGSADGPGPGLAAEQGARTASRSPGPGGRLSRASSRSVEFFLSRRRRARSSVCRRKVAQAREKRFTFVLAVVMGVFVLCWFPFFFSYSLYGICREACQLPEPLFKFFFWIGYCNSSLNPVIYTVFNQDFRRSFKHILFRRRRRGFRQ", "conditions": "Brain, at 1 mg/kg"}, "[22]": {"biological_target": "T1, Alpha-2A adrenergic receptor (Rattus norvegicus)", "conditions": "Brain, at 0.1 mg/kg"}, "[23]": {"biological_target": "T2, Dopamine receptor D2 and D3 (Rattus norvegicus)", "conditions": "Brain, at 0.2 mg/kg"}, "[24]": {"biological_target": "T2, Dopamine receptor D2 and D3 (Rattus norvegicus)", "conditions": "Brain, at 0.04 mg/kg"}, "[25]": {"biological_target": "T3, 5-hydroxytryptamine receptor 1A (Rattus norvegicus) (UniProt P19327)", "T3 sequence (whole entry)": "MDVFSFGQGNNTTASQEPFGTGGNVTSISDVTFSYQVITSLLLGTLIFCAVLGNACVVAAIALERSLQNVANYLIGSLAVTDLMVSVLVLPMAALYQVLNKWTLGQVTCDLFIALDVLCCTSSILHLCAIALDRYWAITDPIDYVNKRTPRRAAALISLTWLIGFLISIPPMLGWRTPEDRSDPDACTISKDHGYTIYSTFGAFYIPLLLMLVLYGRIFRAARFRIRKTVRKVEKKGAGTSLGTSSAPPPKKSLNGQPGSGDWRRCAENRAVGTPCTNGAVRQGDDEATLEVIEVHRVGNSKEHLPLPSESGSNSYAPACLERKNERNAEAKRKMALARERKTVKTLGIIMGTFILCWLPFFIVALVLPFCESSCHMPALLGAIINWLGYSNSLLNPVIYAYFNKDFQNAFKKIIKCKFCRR", "conditions": "Brain, at 1 mg/kg"}, "[26]": {"biological_target": "T2, Dopamine receptor D2 and D3 (Rattus norvegicus)", "conditions": "Brain, at 0.01 mg/kg"}}}
{"compound": "CCCN1CCO[C@@H]2c3cc(O)ccc3CC[C@H]21", "note": "[NAXAGOLIDE]", "values": [{"measurement": "Change", "setting": "Rattus norvegicus [1]", "value": 30, "unit": "%"}, {"measurement": "Change", "setting": "Rattus norvegicus [2]", "value": 34, "unit": "%"}, {"measurement": "Change", "setting": "Rattus norvegicus [3]", "value": -17, "unit": "%"}, {"measurement": "Change", "setting": "Rattus norvegicus [4]", "value": -30, "unit": "%"}, {"measurement": "Change", "setting": "Rattus norvegicus [5]", "value": -38, "unit": "%"}, {"measurement": "Change", "setting": "Rattus norvegicus [6]", "value": -2, "unit": "%"}, {"measurement": "Change", "setting": "Rattus norvegicus [7]", "value": -19, "unit": "%"}, {"measurement": "Change", "setting": "Rattus norvegicus [8]", "value": -1, "unit": "%"}, {"measurement": "Change", "setting": "[9]", "value": -95, "unit": "%"}, {"measurement": "Change", "setting": "[10]", "value": -91, "unit": "%"}, {"measurement": "Change", "setting": "[11]", "value": 11, "unit": "%"}, {"measurement": "Change", "setting": "[12]", "value": -42, "unit": "%"}, {"measurement": "Change", "setting": "[13]", "value": -57, "unit": "%"}, {"measurement": "Change", "setting": "[14]", "value": -57, "unit": "%"}, {"measurement": "Change", "setting": "[15]", "value": 31, "unit": "%"}, {"measurement": "Change", "setting": "[16]", "value": -73, "unit": "%"}, {"measurement": "Change", "setting": "[17]", "value": -43, "unit": "%"}, {"measurement": "Change", "setting": "[18]", "value": 22, "unit": "%"}, {"measurement": "Change", "setting": "[19]", "value": 13, "unit": "%"}, {"measurement": "Change", "setting": "[20]", "value": -93, "unit": "%"}, {"measurement": "Change", "setting": "[21]", "value": 30, "unit": "%"}, {"measurement": "Change", "setting": "[22]", "value": 10, "unit": "%"}, {"measurement": "Change", "setting": "[23]", "value": -80, "unit": "%"}, {"measurement": "Change", "setting": "[24]", "value": -39, "unit": "%"}, {"measurement": "Change", "setting": "[25]", "value": -14, "unit": "%"}, {"measurement": "Change", "setting": "[26]", "value": -22, "unit": "%"}]}
